Assay results from ChEMBL document CHEMBL4680177, “Novel distamycin analogues that block the cell cycle of African trypanosomes with high selectivity and potency” (Eur J Med Chem, 2020).
pEC50: −log10 of the molar value. Active and inactive are the calls of the source. No cut-off for these calls is given here.

Experiments:
[1] = test system: Trypanosoma brucei brucei; experiment: Antitrypanosomal activity against bloodstream form Trypanosoma brucei brucei 427 […] assessed as cell viability at 5 uM after 24 hrs by propidium iodide staining based flow cytometric analysis relative to control; assay type: functional
Outline: (§1)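 Bloodstream T. b. brucei 427 expressing hGrx1-roGFP2 (line 449_Grx-roGFP2), grown in HMI-9 with 10% FBS, 37 °C, 5% CO2. Biosensor induced with oxytetracycline (1 µg/mL final). Exponential-phase cells seeded at 5×10^5/mL and exposed 24 h to a single 5 µM screen, or to 0.0001–120 µM for EC50. DMSO ≤1% v/v. Viability read by PI exclusion on flow cytometry, expressed relative to DMSO control. EC50 from nonlinear fit; ≥3 replicates, S.D.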

[2] = test system: Trypanosoma brucei brucei; experiment: Induction of oxidative stress in bloodstream form Trypanosoma brucei brucei 427 at 250 uM after 20 min by propidium iodide staining based flow cytometric analysis
[3] = test system: Trypanosoma brucei brucei; experiment: Antitrypanosomal activity against bloodstream form Trypanosoma brucei brucei 427 […] assessed as cell viability after 24 hrs by propidium iodide staining based flow cytometric analysis; assay type: functional, organism-based; conditions: Trypanosoma brucei, 427, 24 h; outline: as §1
[4] = Selectivity index, ratio of EC50 for cytotoxicity against mouse J774 cells to EC50 for antitrypanosomal activity against bloodstream form Trypanosoma brucei brucei 427; assay type: toxicity, cell-based; conditions: read-out: Ratio EC50
Outline: (§2)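 J774 murine macrophages in DMEM with 10% FBS, 37 °C, 5% CO2. Exposed 24 h to a 6-point compound series, in triplicate, up to 120 µM with DMSO 1% v/v. Viability read with WST-1 reagent relative to DMSO control and EC50 taken from nonlinear fit. The selectivity index is the macrophage EC50 divided by the trypanosome EC50.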

J774 [5] = experiment: Cytotoxicity against mouse J774 cells assessed as reduction in cell viability at 120 uM after 24 hrs by WST-1 assay; assay type: cell-based; conditions: j774, 24 h; outline: as §2
J774 [6] = experiment: Cytotoxicity against mouse J774 cells assessed as reduction in cell viability >120 uM after 24 hrs by WST-1 assay; assay type: cell-based; conditions: j774, 24 h; outline: as §2
[7] = test system: Trypanosoma brucei brucei; experiment: Induction of cell cycle arrest in bloodstream form Trypanosoma brucei brucei 427 assessed as accumulation at G2/M phase at 41 nM after 24 hrs by propidium iodide staining based flow cytometric analysis (reference value: 20%); assay type: functional
[8] = test system: Trypanosoma brucei brucei; experiment: Induction of cell cycle arrest in bloodstream form Trypanosoma brucei brucei 427 assessed as accumulation at G0/G1 phase at 41 nM after 24 hrs by propidium iodide staining based flow cytometric analysis (reference value: 49%); assay type: functional
[9] = test system: Trypanosoma brucei brucei; experiment: Induction of cell cycle arrest in bloodstream form Trypanosoma brucei brucei 427 assessed as accumulation at 1K+1N cells at 41 nM after 24 hrs by DAPI. staining based epifluorescence microscopic analysis (reference value: 80%); assay type: functional
Outline: (§3)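 Parasites at 5×10^5/mL treated 24 h with DMSO 1%, DAC 41 nM, or compound at 12 or 7 nM. Cells fixed in 4% paraformaldehyde for 18 min at room temperature and smeared on slides. Mounted in DAPI medium and scored by epifluorescence microscopy (60X/100X) for kinetoplast/nucleus configuration. At least 50 cells per sample.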

[10] = test system: Trypanosoma brucei brucei; experiment: Induction of cell cycle arrest in bloodstream form Trypanosoma brucei brucei 427 assessed as accumulation at 0K+1N cells at 41 nM after 24 hrs by DAPI. staining based epifluorescence microscopic analysis relative to control; assay type: functional; outline: as §3
DNA [11] = experiment: Competitive binding affinity to Escherichia coli XL-1 pUC18 plasmid DNA at 20 uM after 30 to 120 mins by DAPI staining based spectrofluorimetric method relative to control; assay type: nucleic-acid assay; conditions: time 30-120 min
Outline: (§4)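 pUC18 or pUC18 carrying a T. brucei minicircle, 5 nM in PBS pH 7.4, incubated 30 or 120 min with 20 µM compound or DMSO 1% v/v. DAPI then added to 500 nM final and emission recorded by spectrofluorimetry (ex 358 nm, em 368–600 nm). Fluorescence normalized to the DNA+DMSO+DAPI control set at 100%. Mean ± S.D., n=3.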

DNA [12] = experiment: Competitive binding affinity to Escherichia coli XL-1 pUC18 K-DNA at 20 uM after 30 to 120 mins by DAPI staining based spectrofluorimetric method relative to control; assay type: nucleic-acid assay; conditions: time 30-120 min; outline: as §4
[13] = test system: Trypanosoma brucei brucei; experiment: Antitrypanosomal activity against Trypanosoma brucei brucei AnTaT 1.1 infected in Balb/cJ mouse assessed as reduction in parasitemia at 40 mg/kg, ip for single dose and measured after 7 to 17 days; assay type: functional, organism-based; conditions: time 7-17 day
Outline: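 Female BalB/cJ mice, 6-8 weeks, ~20 g, infected ip with 10^4 bloodstream T. b. brucei AnTaT 1.1. From day 4 post-infection, groups of 6 dosed ip in 300 µL PBS: daily for 7 days at 2.09 or 8.36 mg/Kg, or one 40 mg/Kg dose; vehicle DMSO 3.3 mg/Kg/day for 7 days. Parasitemia from submandibular blood counted by light microscopy in a Neubauer chamber. Detection limit ≥2.5×10^4 parasites/mL. Kruskal-Wallis test versus vehicle.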

[14] = test system: Trypanosoma brucei brucei; experiment: Antitrypanosomal activity against bloodstream form Trypanosoma brucei brucei 427 […] assessed as cell viability upto 60 uM after 48 hrs by propidium iodide staining based flow cytometric analysis; assay type: functional, organism-based; conditions: dose microM <=60, time 48.0 hrs
Outline: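 Viability of bloodstream T. b. brucei 427 redox-reporter line under lower-density conditions: 1.2×10^4 parasites/mL seeded, 48 h exposure, compound tested up to 60 µM. Nifurtimox included as positive control. Viability read by PI exclusion on flow cytometry.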

pEC50 [3]	SMILES	Activity [1] [%]	Activity (J774 [5])	Activity (J774 [6])	also measured
	CCOC(=O)c1csc(NC(=O)c2cc([N+](=O)[O-])cn2C)n1	120.5			
	CC1=CC(=O)c2ccccc2C1=O				Activity [2]: Active
6.08	COC(=O)c1nc(NC(=O)c2cc(NC(=O)c3nc(NC(C)=O)sc3C(C)C)cn2C)sc1C(C)C	5.4	Non-Toxic	Nd(Insoluble)	selectivity ratio [4]: > 145
7.11	Cc1ccc(C(=O)Nc2ccc(S(=O)(=O)O)c3cc(S(=O)(=O)O)cc(S(=O)(=O)O)c23)cc1NC(=O)c1cccc(NC(=O)Nc2cccc(C(=O)Nc3cc(C(=O)Nc4ccc(S(=O)(=O)O)c5cc(S(=O)(=O)O)cc(S(=O)(=O)O)c45)ccc3C)c2)c1 [SURAMIN]				
7.39	CC(=O)NCC(=O)O.CC(=O)NCC(=O)O.N=C(N)c1ccc(/N=N/Nc2ccc(C(=N)N)cc2)cc1 [DIMINAZENE DIACETURATE]				Activity [7]: 93%; Activity [8]: 7%; Activity [9]: 44%; Activity [10]: 39%; Activity (DNA [11]): 22%; Activity (DNA [12]): 22%; Activity [13]: Active
	CC(C)c1sc(NC(=O)c2cc(NC(=O)c3nc(NC(=O)OC(C)(C)C)sc3C(C)C)cn2C)nc1C(=O)O	48.5	Non-Toxic	Nd(Insoluble)	
	CC(=O)Nc1nc(C(=O)Nc2cc(C(=O)Nc3nc(C(=O)O)c(C(C)C)s3)n(C)c2)c(C(C)C)s1	113.1	Non-Toxic	Nd(Insoluble)	Activity [14]: inactive
